Experimental data: ChEMBL document CHEMBL1145957 (J Med Chem, 2003)

Columns and labels:
Trypanosoma brucei [1] = assay: Minimum effective concentration in vitro against the bloodstream trypomastigote form of Trypanosoma brucei; assay type: functional; details: read-out: MEC
Summary of the method: (§1)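 T. brucei brucei AnTat 1.9 bloodstream forms kept cell-free at 10⁵ trypanosomes/mL. Drug added in 10-fold dilutions, 50 to 0.01 μM final, 16 replicates per dilution and control. Incubated 48 h at 37 °C, 5% CO2.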

Leishmania infantum [2] = assay: In vitro percent inhibition against mouse peritoneal macrophages infected with Leishmania infantum at 3.1 uM concentration; assay type: functional
Summary of the method: (§2)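 Primary mouse peritoneal macrophages seeded at 30 000 cells/well. After 24 h, spleen-derived L. infantum (MOHM/MA BE/67) amastigotes added at a 10:1 infection ratio with 2-fold drug dilutions. Incubated 5 days at 37 °C, 5% CO2; uninfected cultures treated in parallel. Total parasite load or infected-macrophage count scored microscopically on Wright-stained slides, versus untreated controls.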

Leishmania infantum [3] = assay: In vitro percent inhibition against mouse peritoneal macrophages infected with Leishmania infantum at 12.5 uM concentration; assay type: functional; summary of the method: as §2
Leishmania infantum [4] = assay: In vitro percent inhibition against mouse peritoneal macrophages infected with Leishmania infantum at 6.2 uM concentration; assay type: functional; summary of the method: as §2
Leishmania infantum [5] = assay: In vitro percent inhibition against mouse peritoneal macrophages infected with Leishmania infantum at 25 uM concentration; assay type: functional; summary of the method: as §2
Trypanosoma cruzi [6] = assay: In vitro percent inhibition against mouse peritoneal macrophages infected with Trypanosoma cruzi at 25 uM concentration; assay type: functional
Summary of the method: (§3)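 Mouse peritoneal macrophages seeded at 30 000 cells/well. After 24 h, about 100 000 T. cruzi Tulahen CL2 trypomastigotes per well added with 2-fold drug dilutions. Incubated 4 days at 37 °C, 5% CO2; uninfected cultures treated alike. Reduction of total parasite load (free trypomastigotes plus intracellular amastigotes) versus untreated controls scored microscopically.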

Trypanosoma cruzi [7] = assay: In vitro percent inhibition against mouse peritoneal macrophages infected with Trypanosoma cruzi at 6.2 uM concentration; assay type: functional; summary of the method: as §3
Trypanosoma cruzi [8] = assay: In vitro percent inhibition against mouse peritoneal macrophages infected with Trypanosoma cruzi at 12.5 uM concentration; assay type: functional; summary of the method: as §3
Trypanosoma cruzi [9] = assay: In vitro percent inhibition against mouse peritoneal macrophages infected with Trypanosoma cruzi at 3.1 uM concentration; assay type: functional; summary of the method: as §3
[10] = test system: Homo sapiens (MRC-5 cells); assay: Concentration that cause cytotoxicity at 25 uM concentration
[11] = test system: Homo sapiens (MRC-5 cells); assay: Concentration that cause cytotoxicity at 12.5 uM concentration
[12] = test system: Homo sapiens (MRC-5 cells); assay: Concentration that cause cytotoxicity at 6.2 uM concentration
[13] = test system: Homo sapiens (MRC-5 cells); assay: Concentration that cause cytotoxicity at 12.5 uM concentration in human MRC-5 cells
[14] = test system: Homo sapiens (MRC-5 cells); assay: Concentration that cause cytotoxicity at 6.2 uM concentration in human MRC-5 cells
[15] = test system: Homo sapiens (MRC-5 cells); assay: Concentration that cause cytotoxicity at 3.1 uM concentration in human MRC-5 cells
[16] = test system: Homo sapiens (MRC-5 cells); assay: Concentration that cause cytotoxicity at 25 uM concentration in human MRC-5 cells
Trypanosoma brucei [17] = assay: Effective concentration in vitro against the bloodstream trypomastigote form of Trypanosoma brucei; assay type: functional, organism-based; summary of the method: as §1
[18] = test system: Homo sapiens (MRC-5 cells); assay: Concentration that cause cytotoxicity at 3.1 uM concentration
Trypanosoma cruzi [19] = assay: Percent inhibition in vitro against intracellular form of Trypanosoma cruzi at 90 uM concentration; assay type: functional
Summary of the method: (§4)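 T. cruzi Y strain (MHOM/BR/OO/Y) trypomastigotes, grown in L6 myoblast cultures, infect mouse peritoneal macrophages in medium with drug from 90 to 3 μM. Incubation 72 h at 37 °C. Activity read as percent of infected macrophages in treated cultures.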

Trypanosoma cruzi [20] = assay: Percent inhibition in vitro against intracellular form of Trypanosoma cruzi at 10 uM concentration; assay type: functional; summary of the method: as §4
Leishmania donovani = assay: Percent inhibition in vitro against intracellular form of Leishmania donovani at 90 uM concentration; assay type: functional
Summary of the method: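 Hamster-spleen-derived L. donovani (MHOM/ET/67/L82) amastigotes infect mouse peritoneal macrophages in chamber slides. Infected cells kept with drug across 90–3 μM in quadruplicate for 7 days at 37 °C. Activity taken as percentage of macrophages cleared of amastigotes; sodium stibogluconate served as positive control.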

Trypanosoma cruzi [21] = assay: Percent inhibition in vitro against intracellular form of Trypanosoma cruzi at 30 uM concentration; assay type: functional; summary of the method: as §4
Trypanosoma cruzi [22] = assay: Effective dose against Trypanosoma cruzi; assay type: functional
Trypanosoma cruzi [23] = assay: Percent inhibition in vitro against intracellular form of Trypanosoma cruzi at 3 uM concentration; assay type: functional; summary of the method: as §4
Trypanosoma cruzi [24] = assay: In vitro percent inhibition against mouse peritoneal macrophages infected with Trypanosoma cruzi at 25 uM concentration; Toxic for macrophage; assay type: functional, organism-based; summary of the method: as §3
Leishmania infantum [25] = assay: In vitro percent inhibition against mouse peritoneal macrophages infected with Leishmania infantum at 25 uM concentration; Toxic for macrophage; assay type: functional, organism-based; summary of the method: as §2
[26] = test system: Homo sapiens (MRC-5 cells); assay: Concentration that cause cytotoxicity at 1.5 uM concentration

Row | EC50 (Trypanosoma brucei [17]) | Compound | minimal effective concentration (Trypanosoma brucei [1]) | inhibition at 6.2 µM (Leishmania infantum [4]) | inhibition at 25 µM (Leishmania infantum [5]) | inhibition at 25 µM (Trypanosoma cruzi [6]) | inhibition at 6.2 µM (Trypanosoma cruzi [7]) | inhibition at 25 µM [10] | inhibition at 12.5 µM [11] | further results
1 |  | Nc1nnc(-c2ccc([N+](=O)[O-])o2)o1 | > 51 µM |  |  |  |  |  |  | 
2 |  | Cn1c([N+](=O)[O-])cnc1-c1nnc(NC(=O)CCCC(=O)NC2C(O)OC(CO)C(O)C2O)s1 (centres undefined) |  | 0% | 0% | 99% | 60% |  |  | inhibition at 3.1 µM (Leishmania infantum [2]): 0%; inhibition at 12.5 µM (Leishmania infantum [3]): 0%; inhibition at 12.5 µM (Trypanosoma cruzi [8]): 99%; inhibition at 3.1 µM (Trypanosoma cruzi [9]): 20%
3 |  | Cn1c(-c2nnc(N)s2)nc(Sc2ccccc2)c1[N+](=O)[O-] |  | 0% | 0% | 80% | 0% | 40% | 3% | inhibition at 3.1 µM (Leishmania infantum [2]): 0%; inhibition at 12.5 µM (Leishmania infantum [3]): 0%; inhibition at 12.5 µM (Trypanosoma cruzi [8]): 60%; inhibition at 6.2 µM [12]: 0%; inhibition at 3.1 µM (Trypanosoma cruzi [9]): 0%
4 |  | NC(=O)N/N=C/c1ccc([N+](=O)[O-])o1 [NITROFURAZONE] | 5 µM | 0% | 0% | 99% | 40% |  |  | Inhibition [13]: 0%; Inhibition [14]: 0%; Inhibition [15]: 0%; Inhibition [16]: 0%
5 | 0.5 µM | Cn1c(-c2nnc(N)s2)nc(Br)c1[N+](=O)[O-] | 3.3 µM |  |  |  |  |  |  | 
6 |  | Cn1c([N+](=O)[O-])cnc1-c1nnc(NC(=O)C(F)(F)F)s1 | 31 µM |  |  |  |  |  |  | 
7 |  | Nc1nnc(-c2ccc([N+](=O)[O-])o2)s1 |  | 0% | 40% |  | 95% | 4% | 0% | inhibition at 3.1 µM [18]: 0%; inhibition at 6.2 µM [12]: 0%
8 |  | Cn1c(-c2nnc(N)s2)nc(N2CCCCC2)c1[N+](=O)[O-] |  |  |  |  |  |  |  | inhibition at 90 µM (Trypanosoma cruzi [19]): 41%; inhibition at 10 µM (Trypanosoma cruzi [20]): 0%; inhibition at 90 µM (Leishmania donovani): 0%; inhibition at 30 µM (Trypanosoma cruzi [21]): 3%
9 |  | N/C(S)=N/N=C/c1ccc([N+](=O)[O-])s1 |  | 0% | 40% | 90% | 40% | 0% | 0% | inhibition at 3.1 µM [18]: 0%; inhibition at 6.2 µM [12]: 0%
10 |  | Cn1c([N+](=O)[O-])cnc1/C=N/N=C(/N)S |  |  |  |  |  |  |  | inhibition at 90 µM (Trypanosoma cruzi [19]): 99%; ED50 (Trypanosoma cruzi [22]): 3.3 µM; inhibition at 10 µM (Trypanosoma cruzi [20]): 71%; inhibition at 3 µM (Trypanosoma cruzi [23]): 54%; inhibition at 30 µM (Trypanosoma cruzi [21]): 93%
11 | 25 µM | Cn1c(-c2nnc(N)s2)nc(C(F)(F)F)c1[N+](=O)[O-] | > 34 µM |  |  |  |  |  |  | 
12 | > 41 µM | Cc1nc(-c2nnc(N)s2)n(C)c1[N+](=O)[O-] | > 41 µM |  |  |  |  |  |  | 
13 | 0.02 µM | Cc1ccc(C(=O)Nc2ccc(S(=O)(=O)O)c3cc(S(=O)(=O)O)cc(S(=O)(=O)O)c23)cc1NC(=O)c1cccc(NC(=O)Nc2cccc(C(=O)Nc3cc(C(=O)Nc4ccc(S(=O)(=O)O)c5cc(S(=O)(=O)O)cc(S(=O)(=O)O)c45)ccc3C)c2)c1 [SURAMIN] | 0.8 µM |  |  |  |  |  |  | 
14 | 8 µM | Cn1c([N+](=O)[O-])cnc1S(C)(=O)=O | > 49 µM | 0% |  |  | 0% | 85% | 29% | inhibition at 3.1 µM [18]: 28%; inhibition at 3.1 µM (Leishmania infantum [2]): 0%; inhibition at 12.5 µM (Leishmania infantum [3]): 0%; inhibition (Trypanosoma cruzi [24]): Toxic for macrophage; inhibition (Leishmania infantum [25]): Toxic for macrophage; inhibition at 12.5 µM (Trypanosoma cruzi [8]): 0%; inhibition at 1.5 µM [26]: 21%; inhibition at 3.1 µM (Trypanosoma cruzi [9]): 0%
15 | 0.2 µM | CC(=O)Nc1nnc(-c2ncc([N+](=O)[O-])n2C)s1 | 1.6 µM | 0% | 40% | 99% | 99% | 0% | 0% | inhibition at 3.1 µM (Leishmania infantum [2]): 0%; inhibition at 12.5 µM (Leishmania infantum [3]): 40%; inhibition at 12.5 µM (Trypanosoma cruzi [8]): 99%; inhibition at 6.2 µM [12]: 0%; inhibition at 3.1 µM (Trypanosoma cruzi [9]): 99%
